Measured values taken from ChEMBL document CHEMBL1137344, “Flavonoid dimers as bivalent modulators for P-glycoprotein-based multidrug resistance: synthetic apigenin homodimers linked with defined-length poly(ethylene glycol) spacers increase drug retention and enhance chemosensitivity in resistant cancer cells” (J Med Chem, 2006).
Calls of active or inactive are those of the source. The calls are words filed in the database; no cut-off is given here.

Key:
MDA-MB-435 [1] = assay: Antiproliferative activity against multidrug resistant MDA435/LCC6 cells by ELISA; assay type: functional, cell-based; settings: Homo sapiens
Summary of the method: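 MTS/PMS proliferation assay: cells seeded 2000/well, drugs added after 24 h attachment, growth 4 days in DMEM with 10% FBS at 37 °C, 5% CO2. MTS/PMS added for 2 h, absorbance read at 490 nm. Survival is taken relative to DMSO (0.05%) controls. IC50 is read from dose-response curves, at least triplicate, repeated twice.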

MDA-MB-435 [2] = assay: Antiproliferative activity against multidrug resistant MDA435/LCC6 cells in presence of 5 uM verapamil by ELISA; assay type: functional, cell-based; settings: Homo sapiens
Summary of the method: (§1)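 Resistant breast cells seeded 2000/well, allowed 24 h attachment, then exposed to anticancer-drug concentration series with or without 5 µM modulator for 4 days. MTS/PMS read at 490 nm after 2 h. IC50 from dose-response curves relative to 0.05% DMSO controls. RF = IC50 without modulator divided by IC50 with modulator.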

MDA-MB-435 [3] = assay: Antiproliferative activity against MDA435/LCC6 cells by ELISA; assay type: functional, cell-based; settings: Homo sapiens
MDA-MB-435 [4] = assay: Relative fold, IC50 in absence to presence of 1,13-bis[4'-((5,7-dihydroxy)-4H-chromen-4-on-2-yl)phenyl]-1,4,7,10,13-pentaoxatridecane in multidrug resistant MDA435/LCC6 cells; assay type: functional, Homo sapiens; summary of the method: as §1
P388 [5] = assay: Relative fold, IC50 in absence to presence of 1,13-bis[4'-((5,7-dihydroxy)-4H-chromen-4-on-2-yl)phenyl]-1,4,7,10,13-pentaoxatridecane in multidrug resistant P388 cells; assay type: functional, Mus musculus
Summary of the method: (§2)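 P388/ADR cells seeded 5000/well in RPMI 1640 with 10% FBS, given drug concentration series with or without 5 µM modulator for 3 days. MTS/PMS added for 2 h at 37 °C, absorbance at 490 nm. IC50 from dose-response curves versus 0.05% DMSO controls. RF = IC50 without modulator / IC50 with modulator.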

MDA-MB-435 [6] = assay: Antiproliferative activity against multidrug resistant MDA435/LCC6 cells in presence of 5 uM 1,13-bis[4'-((5,7-dihydroxy)-4H-chromen-4-on-2-yl)phenyl]-1,4,7,10,13-pentaoxatridecane by ELISA; assay type: functional, cell-based; settings: Homo sapiens; summary of the method: as §1
MDA-MB-435 [7] = assay: Relative fold, IC50 in absence to presence of verapamil in multidrug resistant MDA435/LCC6 cells; assay type: functional, Homo sapiens; summary of the method: as §1
P388 [8] = assay: Antiproliferative activity against P388 cells by ELISA; assay type: functional, cell-based; settings: Mus musculus
Summary of the method: (§3)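 MTS/PMS proliferation assay: cells seeded 5000/well in RPMI 1640 with 10% FBS and penicillin/streptomycin at 37 °C, 5% CO2. Drug series added and cells grown 3 days. MTS/PMS added for 2 h at 37 °C, absorbance read at 490 nm. Survival relative to DMSO (0.05%) controls; IC50 from dose-response curves, at least triplicate.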

P388/ADR [9] = assay: Antiproliferative activity against adriamycin resistant P388 cells by ELISA; assay type: functional, cell-based; settings: Mus musculus; summary of the method: as §3
P388/ADR [10] = assay: Antiproliferative activity against adriamycin resistant P388 cells in presence of 5 uM 1,13-bis[4'-((5,7-dihydroxy)-4H-chromen-4-on-2-yl)phenyl]-1,4,7,10,13-pentaoxatridecane by ELISA; assay type: functional, cell-based; settings: Mus musculus; summary of the method: as §2
MDA-MB-435 [11] = assay: Cytotoxicity against MDA435/LCC6 cells at 5 uM; assay type: functional, cell-based; settings: Homo sapiens
MDA-MB-435 [12] = assay: Reversal of vinblastine resistance in multidrug resistant MDA435/LCC6 cells by MTS assay; assay type: functional, cell-based; settings: Homo sapiens
Summary of the method: (§4)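 Resistant MDA435/LCC6 cells, 4-day MTS assay of paclitaxel or vinblastine dose-response with dimers at 5 µM or monomers at 10 µM. Verapamil 5 µM as positive control, DMSO 0.05% as solvent control. IC50 from curves, triplicate, some repeated three times and averaged.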

MDA-MB-435 [13] = assay: Reversal potency of vinblastine resistance in multidrug resistant MDA435/LCC6 cells by MTS assay; assay type: functional; settings: Homo sapiens, in the assay text read “doxorubicin” for “vinblastine”
MDA-MB-435 [14] = assay: Effect on P-gp-mediated drug efflux in multidrug resistant MDA435/LCC6 cells assessed as relative fold in intracellular DOX accumulation at 10 uM; assay type: functional, Homo sapiens
Summary of the method: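 Resistant MDA435/LCC6 cells grown to confluence, preincubated 30 min at 37 °C in fresh DMEM with modulator (0–20 µM), then DOX added (final 20 µM) for 2 h at 37 °C. Cells trypsinized, washed in cold PBS, lysed in 0.3 N HCl/50% ethanol, sonicated, centrifuged. Supernatant fluorescence read at ex 470/em 585 nm. Mean ± SD of three independent experiments.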

MDA-MB-435 [15] = assay: Reversal of paclitaxel resistance in multidrug resistant MDA435/LCC6 cells by MTS assay; assay type: functional, cell-based; settings: Homo sapiens; summary of the method: as §4
P388/ADR [16] = assay: Reversal of DOX resistance in P388 ADR cells by MTS assay at 5 uM; assay type: functional, cell-based; settings: Mus musculus
Summary of the method: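 P388/ADR cells: 3-day MTS assay of DOX dose-response with modulator at 5 µM, or 10 µM for monomers. Verapamil 5 µM and 0.05% DMSO as controls. IC50 from curves, triplicate points, mean ± SD of three independent experiments.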

MDA-MB-435 [17] = assay: Reversal of DOX resistance in multidrug resistant MDA435/LCC6 cells by MTS assay at 10 uM; assay type: functional, cell-based; settings: Homo sapiens
Summary of the method: (§5)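 MDA435/LCC6 MDR cells in DMEM with 10% FBS, 2000 cells/well, allowed to attach for 24 h. Anticancer drug was added in serial concentrations with or without modulator (dimers 5 µM, monomers 10 µM; 0.05% DMSO solvent control), then grown for 4 days at 37 °C, 5% CO2. MTS/PMS was added for 2 h and A490 read. Survival was taken relative to DMSO controls; IC60 for DOX, IC50 for the others; triplicate.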

MDA-MB-435 [18] = assay: Cytotoxicity against MDA435/LCC6 cells at 10 uM; assay type: functional, cell-based; settings: Homo sapiens
MDA-MB-435 [19] = assay: Reversal of vinblastine resistance in multidrug resistant MDA435/LCC6 cells by MTS assay at 10 uM; assay type: functional, cell-based; settings: Homo sapiens; summary of the method: as §5

Compound	IC50 (MDA-MB-435 [1]) [nM]	IC50 (MDA-MB-435 [3]) [nM]	Ratio IC50 (MDA-MB-435 [4])	Ratio IC50 (P388 [5])	IC50 (MDA-MB-435 [6]) [nM]	IC50 (P388 [8]) [nM]	IC50 (P388/ADR [9]) [nM]	IC50 (P388/ADR [10]) [nM]	Activity (MDA-MB-435 [11])	Activity (P388/ADR [16])	also measured
COc1cccc2c1C(=O)c1c(O)c3c(c(O)c1C2=O)C[C@@](O)(C(=O)CO)C[C@@H]3O[C@H]1C[C@H](N)[C@H](O)[C@H](C)O1 [DOXORUBICIN]	4690	300	9	14	550	22	1740	123	–	–	IC50 (MDA-MB-435 [2]): 300 nM; Ratio IC50 (MDA-MB-435 [7]): 16
O=c1cc(-c2ccc(OCCOCCOc3ccc(-c4cc(=O)c5c(O)cc(O)cc5o4)cc3)cc2)oc2cc(O)cc(O)c12	–	–	–	–	–	–	–	–	inactive	–	IC50 (MDA-MB-435 [12]): 0.61 nM; IC60 (MDA-MB-435 [13]): 1300 nM; Activity (MDA-MB-435 [14]): 4.5; IC50 (MDA-MB-435 [15]): 19.9 nM
O=c1cc(-c2ccc(OCCOCCOCCOCCOCCOCCOCCOCCOc3ccc(-c4cc(=O)c5c(O)cc(O)cc5o4)cc3)cc2)oc2cc(O)cc(O)c12	–	–	–	–	–	–	–	–	inactive	inactive	–
O=c1cc(-c2ccc(OCCOCCOCCO)cc2)oc2cc(O)cc(O)c12	–	–	–	–	–	–	–	–	–	–	Activity (MDA-MB-435 [17]): inactive; Activity (MDA-MB-435 [18]): inactive; Activity (MDA-MB-435 [19]): inactive
O=c1cc(-c2ccc(OCCOCCOCCOCCO)cc2)oc2cc(O)cc(O)c12	–	–	–	–	–	–	–	–	–	–	Activity (MDA-MB-435 [17]): inactive; Activity (MDA-MB-435 [18]): inactive; Activity (MDA-MB-435 [19]): inactive; EC50 (MDA-MB-435 [15]): > 10000 nM
O=c1cc(-c2ccc(OCCOCCOCCOCCOCCOc3ccc(-c4cc(=O)c5c(O)cc(O)cc5o4)cc3)cc2)oc2cc(O)cc(O)c12	–	–	–	–	–	–	–	–	inactive	inactive	–
CC[C@]1(O)C[C@@H]2CN(CCc3c([nH]c4ccccc34)[C@@](C(=O)OC)(c3cc4c(cc3OC)N(C)[C@H]3[C@@](O)(C(=O)OC)[C@H](OC(C)=O)[C@]5(CC)C=CCN6CC[C@]43[C@@H]65)C2)C1 [VINBLASTINE]	4.4	0.34	10	22	0.42	4.1	95	4.3	–	–	IC50 (MDA-MB-435 [2]): 0.29 nM; Ratio IC50 (MDA-MB-435 [7]): 15
O=c1cc(-c2ccc(OCCOCCOCCOc3ccc(-c4cc(=O)c5c(O)cc(O)cc5o4)cc3)cc2)oc2cc(O)cc(O)c12	–	–	–	–	–	–	–	–	inactive	–	IC50 (MDA-MB-435 [12]): 0.87 nM; IC60 (MDA-MB-435 [13]): 1300 nM; Activity (MDA-MB-435 [14]): 4; IC50 (MDA-MB-435 [15]): 21.5 nM
COc1ccc(CCN(C)CCCC(C#N)(c2ccc(OC)c(OC)c2)C(C)C)cc1OC (stereo not drawn) [VERAPAMIL]	–	–	–	–	–	–	–	–	–	–	IC50 (MDA-MB-435 [12]): 0.25 nM; EC50 (MDA-MB-435 [15]): 700 nM; IC50 (MDA-MB-435 [15]): 5.2 nM
O=c1cc(-c2ccc(OCCOCCOCCOCCOCCOCCOc3ccc(-c4cc(=O)c5c(O)cc(O)cc5o4)cc3)cc2)oc2cc(O)cc(O)c12	–	–	–	–	–	–	–	–	inactive	inactive	–
O=c1cc(-c2ccc(OCCOCCOCCOCCOCCOCCOCCOc3ccc(-c4cc(=O)c5c(O)cc(O)cc5o4)cc3)cc2)oc2cc(O)cc(O)c12	–	–	–	–	–	–	–	–	inactive	inactive	–
CC[C@]1(O)C[C@H]2CN(CCc3c([nH]c4ccccc34)[C@@](C(=O)OC)(c3cc4c(cc3OC)N(C=O)[C@H]3[C@@](O)(C(=O)OC)[C@H](OC(C)=O)[C@]5(CC)C=CCN6CC[C@]43[C@@H]65)C2)C1 [VINCRISTINE]	26	0.29	41	66	0.63	2.2	299	4.5	–	–	–
CC(=O)O[C@H]1C(=O)[C@@]2(C)[C@H]([C@H](OC(=O)c3ccccc3)[C@]3(O)C[C@H](OC(=O)[C@H](O)[C@@H](NC(=O)c4ccccc4)c4ccccc4)C(C)=C1C3(C)C)[C@]1(OC(C)=O)CO[C@@H]1C[C@@H]2O [PACLITAXEL]	105	2.9	22	55	4.8	22	1640	30	–	–	IC50 (MDA-MB-435 [2]): 5.2 nM; Ratio IC50 (MDA-MB-435 [7]): 20
O=c1cc(-c2ccc(OCCOc3ccc(-c4cc(=O)c5c(O)cc(O)cc5o4)cc3)cc2)oc2cc(O)cc(O)c12	–	–	–	–	–	–	–	–	inactive	inactive	–
O=C1c2c(O)ccc(O)c2C(=O)c2c(NCCNCCO)ccc(NCCNCCO)c21 [MITOXANTRONE]	1440	0.35	2.2	2	646	4.3	395	194	–	–	–
O=c1cc(-c2ccc(OCCOCCOCCOCCOCCOCCOCCOCCOCCOc3ccc(-c4cc(=O)c5c(O)cc(O)cc5o4)cc3)cc2)oc2cc(O)cc(O)c12	–	–	–	–	–	–	–	–	inactive	inactive	–
